LMPTP block: blocks human LMPTP phosphatase; P24666; recombinant LMPTP-A, OMFP fluorogenic substrate, fluorescence intensity; inhibition, % at 20 µM; 360,000 tested, 0.22% active; AID 651560;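 active = compounds that cut the enzyme signal by at least half of the control window in the single-dose screen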;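 note: plate controls were DMSO wells with enzyme plus substrate for no effect and substrate without enzyme for full effect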
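Test system: LMPTP-A, protein tyrosine phosphatase of low molecular weight; Input: 0.625 nM enzyme; Incubation: 50 min dark incubation at room temperature; Signal: endpoint fluorescence intensity from OMFP dephosphorylation; Read-out basis: % inhibition versus control wells.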
DNMT1 block: DNMT1 (human) enzyme inhibition. P26358. DNMT1 molecular beacon, Hinp1I cleavage, fluorescence. inhibition (reported as % activation of signal), % at 10 µM. 360,000 tested, 0.83% active. AID 588458; in the data active = inhibition above about 50%
Target sequence (P26358 504-1616 limits assumed): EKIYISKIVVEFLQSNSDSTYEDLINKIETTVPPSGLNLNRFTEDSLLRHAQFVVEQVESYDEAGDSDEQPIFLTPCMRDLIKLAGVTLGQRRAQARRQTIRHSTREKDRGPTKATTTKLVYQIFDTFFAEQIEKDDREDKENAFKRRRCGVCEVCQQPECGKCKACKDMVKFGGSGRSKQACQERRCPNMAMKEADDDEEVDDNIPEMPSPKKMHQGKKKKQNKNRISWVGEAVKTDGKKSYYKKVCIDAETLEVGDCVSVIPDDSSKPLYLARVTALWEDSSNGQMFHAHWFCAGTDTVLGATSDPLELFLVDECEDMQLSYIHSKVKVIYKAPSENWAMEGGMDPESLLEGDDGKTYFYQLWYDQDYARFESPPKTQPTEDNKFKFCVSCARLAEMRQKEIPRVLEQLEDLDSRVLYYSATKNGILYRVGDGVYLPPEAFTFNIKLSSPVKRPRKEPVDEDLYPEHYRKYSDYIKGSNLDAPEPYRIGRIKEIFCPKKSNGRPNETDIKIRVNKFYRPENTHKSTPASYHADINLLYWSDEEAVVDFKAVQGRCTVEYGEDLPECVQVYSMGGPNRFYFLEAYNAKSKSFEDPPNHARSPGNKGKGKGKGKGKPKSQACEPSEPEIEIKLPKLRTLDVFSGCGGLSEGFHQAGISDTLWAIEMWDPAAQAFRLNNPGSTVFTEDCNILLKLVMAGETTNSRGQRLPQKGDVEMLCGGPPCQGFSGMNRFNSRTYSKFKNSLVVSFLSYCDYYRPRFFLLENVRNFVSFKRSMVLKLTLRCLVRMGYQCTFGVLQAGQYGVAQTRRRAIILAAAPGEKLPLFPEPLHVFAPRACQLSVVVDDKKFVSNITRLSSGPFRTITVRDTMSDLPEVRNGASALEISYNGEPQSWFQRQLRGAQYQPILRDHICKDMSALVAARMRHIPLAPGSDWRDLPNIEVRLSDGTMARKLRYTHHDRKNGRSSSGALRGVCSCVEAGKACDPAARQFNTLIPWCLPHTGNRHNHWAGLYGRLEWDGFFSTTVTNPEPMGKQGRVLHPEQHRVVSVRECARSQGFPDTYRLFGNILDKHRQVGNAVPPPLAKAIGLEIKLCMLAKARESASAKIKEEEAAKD
SUMO1-SIM PPI: SUMO1-SIM interaction modulation; inhibition, % at 20 µM; 360,000 tested, 0.33% active; SUMO1 binding to a labelled peptide, TR-FRET, 1 h; P63165; in the data active = inhibition above about 37%
STEP inh: STEP (human) phosphatase inhibition | 360,000 tested, 0.25% active | recombinant STEP, OMFP fluorogenic substrate, fluorescence | inhibition, % at 20 µM | P54829 | AID 588621;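 active = inhibition at 20 µM, scaled per plate between control wells, above about 37%, limit read from the data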;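 note: 0% = DMSO with enzyme and substrate and 100% = substrate only without enzyme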
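Material: STEP (striatal-enriched tyrosine phosphatase) enzyme, cell-free | Medium: 50 mM Bis-Tris pH 6.0 with 2.5 mM DTT and 0.005% Tween 20 | Read-out: Percent inhibition scaled to no-enzyme and uninhibited-enzyme controls, plate-pattern corrected | Signal: Fluorescence read at 480 nm ex / 540 nm em | Times: 20 min reaction, room temperature, in the dark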
Scp-1 inhibitor: inhibitors of human Scp-1 phosphatase; inhibition, % at 20 µM; AID 493091; Q9GZU7; 340,000 tested, 0.88% active; Recombinant Scp1, phosphopeptide, malachite green phosphate absorbance;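 active = inhibition above about 50% at 20 µM, limit read from the data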;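 note: plate controls were DMSO wells with enzyme for no effect and wells lacking enzyme for full effect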
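Times: enzyme reaction 45 min at room temperature, colour 5 min, stabilisation 30 min. Material: SCP-1 catalytic fragment, aa 76-261. Medium: Acidic Tris acetate buffer with magnesium and detergent. Signal: colorimetric free-phosphate detection, absorbance 630 nm. Read-out basis: % inhibition of SCP-1 phosphate liberation. Reagent: Phosphorylated 17-residue peptide substrate.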
* marks the source's active call; other numbers are inactive results; · = no result given. Sampled rows, rich in hits. Any-hit rate of the full collection: about 1.7%.

SMILES	LMPTP block	DNMT1 block	SUMO1-SIM PPI	STEP inh	Scp-1 inhibitor
C/C=C/C=C\C(=O)Nc1cccc(C2=NOC3(C2)C[C@H](C(N)=O)N(C(=O)/C=C/C)C3)c1 (some centres not stated)	0	-19	10	0	22
CCCNC(=O)C1(C)CCCN(C(=O)c2sccc2C)C1 (configuration not stated)	-1	1	-2	-2	·
COc1ccc(C(=O)Nc2nc3cc4c(cc3s2)OCCO4)c(OC)c1	4	-12	47*	0	2
O=C(Nc1cccc2ncccc12)c1cc(Br)ccc1Cl	-1	0	9	2	-3
Cc1c(/C=N\NC(=O)c2cccc(F)c2)cnn1C	-2	4	0	2	-8
CC(C)(C)N1C(=O)Cc2c1nc(N)c1c(N)nc(N3CCCCC3CO)c(C#N)c21 (configuration not stated)	28	6	50*	12	9
O=C(N/N=C/c1ccco1)c1cccc(NC(=O)c2ccccc2Cl)c1	0	0	-23	1	-5
O=C(O)COc1ccc2nsnc2c1Cl	0	-4	0	3	0
CN(C)c1ncc(C2=C(Cl)C(=O)C(N3CCCC3)=C(Cl)C2=O)s1	14	69*	35	7	18
CC(C)CC(=O)O/N=C1\C(=O)N(c2ccccc2)c2ccccc21	-1	5	-14	-5	-12
O=C(NCc1ccco1)c1ccc(Cn2cc([N+](=O)[O-])cn2)o1	-1	4	-11	-1	0
CCOC(=O)c1c(NC(=O)COC(=O)CCNS(=O)(=O)c2ccccc2)sc(C(=O)N(C)C)c1C	0	-1	9	-1	-1
CCNc1c2c3c(cccc3n(C)c1=O)C(=O)c1ccccc1-2	·	·	·	·	-9
CCNC(=O)C1CCCN(C(=O)c2c(-c3ccccc3)noc2C)CC1 (configuration not stated)	-2	3	-4	-3	·
O=C(NN1C(=O)/C(=C/C=C/c2ccco2)SC1=S)c1ccncc1	45	84*	101*	55*	72*
CC(=O)c1cccc(-c2ccc3c(=O)[nH]c(Nc4ccccc4)cc3c2)c1	19	105*	34	20	7
O=C(NC(Sc1ccc(Cl)cc1)C(=O)O)c1ccccc1 (configuration not stated)	0	11	7	-4	·
Cc1ccc(CC(=O)Nc2nccs2)cc1C	-1	-9	0	-2	-2
Nc1ccc(N)c(C(=O)O)c1	81*	117*	105*	96*	96*
CCN(CC(=O)NC1CCS(=O)(=O)C1)S(=O)(=O)c1cc(Br)ccc1Br (configuration not stated)	-1	8	2	3	2
c1ccc(CN2CCC(Nc3nc(-c4ccccc4)nc4ccccc34)CC2)cc1	80*	15	3	0	-4
COc1ccc(O)c(C(=O)c2cc(SCC(=O)O)c3nc4sc5c(c4c(=O)n3c2)CCCC5)c1	16	15	42*	15	34
CCCNC(=O)C(Cc1cccc(C#N)c1)NC(=O)c1ccc(C#N)cc1 (configuration not stated)	-2	6	1	-4	-8
Cc1ccc(-c2nnc(-c3ccc4c(c3)OCO4)o2)cc1	7	8	68*	-3	8
CCN(CC)c1ccc(/C=C(/C#N)c2nc3ccc(C)cc3[nH]2)c(OC(C)C)c1	16	53*	-80	-48	3
N#Cc1ccc(C(=O)N2CCCCC2c2cc(C(=O)Nc3ccc4c(c3)OCO4)no2)cc1 (configuration not stated)	0	1	-2	1	·
N=C1/C(=C\c2ccc(-c3ccc(C(=O)O)cc3)o2)C(=O)N=C2SC=C(c3ccccc3)N12	65*	40	110*	61*	81*
CCc1ccc(S(=O)(=O)/N=C2\C=C(Nc3cccc(C(=O)O)c3)C(=O)c3ccccc32)cc1	7	64*	36	4	12
NC(=O)Cn1nnc(-c2ccc(CN3CCCCC3)cc2)n1	0	3	58*	1	-1
NC(=O)c1ncn([C@@H]2O[C@H](CNCc3ccc(OCC(=O)Nc4nccs4)cc3)[C@@H](O)[C@H]2O)n1	0	3	2	0	-4

From PubChem
